Source: ChEMBL document CHEMBL4689842, “EUbOPEN Chemogenomics Library wave 1” (2021)

Test system: Fibroblast
Test: Multiplex assay against human fibroblast
Assay type: toxicity, cell-based
Summary of the method: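 Imaging took place on a CQ1 microscope at 37°C and 5% CO2 once compound had been added to live cells stained at seeding with Hoechst33342, BioTracker Green Microtubule Cytoskeleton Dye, MitoTracker Red and Annexin V Alexa Fluor 680. CellPathfinder machine-learning gating classed cells as Hoechst high-intensity objects or normal cells, classed normal cells as having healthy, pyknosed or fragmented nuclei, and classed pyknosed cells as mitotic or apoptotic. Tubulin, mitochondrial-mass and membrane-permeability phenotypes are per cents of the healthy-nucleus cells.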

[1] = 12 h, 1 µM, compound concentration 1 uM, replicate 1
[2] = 12 h, 1 µM, compound concentration 1 uM, replicate 2
[3] = 12 h, 10 µM, compound concentration 10 uM, replicate 1
[4] = 12 h, 10 µM, compound concentration 10 uM, replicate 2
[5] = 24 h, 1 µM, compound concentration 1 uM, replicate 1
[6] = 24 h, 1 µM, compound concentration 1 uM, replicate 2
[7] = 24 h, 10 µM, compound concentration 10 uM, replicate 1
[8] = 24 h, 10 µM, compound concentration 10 uM, replicate 2
[9] = 48 h, 1 µM, compound concentration 1 uM, replicate 1
[10] = 48 h, 1 µM, compound concentration 1 uM, replicate 2
[11] = 48 h, 10 µM, compound concentration 10 uM, replicate 1
[12] = 48 h, 10 µM, compound concentration 10 uM, replicate 2

## COc1cccc([C@@H](C)NCCCc2ccccc2Cl)c1.Cl [TECALCET HYDROCHLORIDE]
[1]
  Population Apoptotic (%): 55%
  Population Fragmented Nuclei (%): 20%
  Population Healthy Nuclei (%): 53%
  Population Hoechst High Intensity Objects (%): 9%
  Population Membrane Permeable-Phenotype (%): 22%
  Population Mitochondria Different-Phenotype (%): 4%
  Population Mitotic Cells (%): 44%
  Population Normal (%): 90%
  Population Pyknosed Nuclei (%): 25%
  Population Tubulin-Different-Phenotype (%): 53%
  Total Cell Count: 222
[2]
  Population Apoptotic (%): 16%
  Population Fragmented Nuclei (%): 10%
  Population Healthy Nuclei (%): 81%
  Population Hoechst High Intensity Objects (%): 10%
  Population Membrane Permeable-Phenotype (%): 6%
  Population Mitochondria Different-Phenotype (%): 20%
  Population Mitotic Cells (%): 83%
  Population Normal (%): 89%
  Population Pyknosed Nuclei (%): 8%
  Population Tubulin-Different-Phenotype (%): 18%
  Total Cell Count: 70
[3]
  Population Apoptotic (%): 62%
  Population Fragmented Nuclei (%): 26%
  Population Healthy Nuclei (%): 43%
  Population Hoechst High Intensity Objects (%): 12%
  Population Membrane Permeable-Phenotype (%): 11%
  Population Mitochondria Different-Phenotype (%): 17%
  Population Mitotic Cells (%): 37%
  Population Normal (%): 87%
  Population Pyknosed Nuclei (%): 29%
  Population Tubulin-Different-Phenotype (%): 71%
  Total Cell Count: 183
[4]
  Population Apoptotic (%): 41%
  Population Fragmented Nuclei (%): 7%
  Population Healthy Nuclei (%): 75%
  Population Hoechst High Intensity Objects (%): 5%
  Population Membrane Permeable-Phenotype (%): 18%
  Population Mitochondria Different-Phenotype (%): 90%
  Population Mitotic Cells (%): 58%
  Population Normal (%): 94%
  Population Pyknosed Nuclei (%): 17%
  Population Tubulin-Different-Phenotype (%): 96%
  Total Cell Count: 83
[5]
  Population Apoptotic (%): 56%
  Population Fragmented Nuclei (%): 28%
  Population Healthy Nuclei (%): 50%
  Population Hoechst High Intensity Objects (%): 10%
  Population Membrane Permeable-Phenotype (%): 26%
  Population Mitochondria Different-Phenotype (%): 4%
  Population Mitotic Cells (%): 43%
  Population Normal (%): 89%
  Population Pyknosed Nuclei (%): 21%
  Population Tubulin-Different-Phenotype (%): 62%
  Total Cell Count: 217
[6]
  Population Apoptotic (%): 77%
  Population Fragmented Nuclei (%): 8%
  Population Healthy Nuclei (%): 80%
  Population Hoechst High Intensity Objects (%): 8%
  Population Membrane Permeable-Phenotype (%): 6%
  Population Mitochondria Different-Phenotype (%): 6%
  Population Mitotic Cells (%): 22%
  Population Normal (%): 91%
  Population Pyknosed Nuclei (%): 10%
  Population Tubulin-Different-Phenotype (%): 12%
  Total Cell Count: 95
[7]
  Population Apoptotic (%): 61%
  Population Fragmented Nuclei (%): 25%
  Population Healthy Nuclei (%): 53%
  Population Hoechst High Intensity Objects (%): 17%
  Population Membrane Permeable-Phenotype (%): 13%
  Population Mitochondria Different-Phenotype (%): 31%
  Population Mitotic Cells (%): 38%
  Population Normal (%): 82%
  Population Pyknosed Nuclei (%): 21%
  Population Tubulin-Different-Phenotype (%): 75%
  Total Cell Count: 178
[8]
  Population Apoptotic (%): 35%
  Population Fragmented Nuclei (%): 8%
  Population Healthy Nuclei (%): 70%
  Population Hoechst High Intensity Objects (%): 8%
  Population Membrane Permeable-Phenotype (%): 24%
  Population Mitochondria Different-Phenotype (%): 91%
  Population Mitotic Cells (%): 64%
  Population Normal (%): 91%
  Population Pyknosed Nuclei (%): 20%
  Population Tubulin-Different-Phenotype (%): 92%
  Total Cell Count: 97
[9]
  Population Apoptotic (%): 54%
  Population Fragmented Nuclei (%): 28%
  Population Healthy Nuclei (%): 60%
  Population Hoechst High Intensity Objects (%): 10%
  Population Membrane Permeable-Phenotype (%): 19%
  Population Mitochondria Different-Phenotype (%): 3%
  Population Mitotic Cells (%): 45%
  Population Normal (%): 89%
  Population Pyknosed Nuclei (%): 10%
  Population Tubulin-Different-Phenotype (%): 42%
  Total Cell Count: 229
[10]
  Population Apoptotic (%): 0%
  Population Healthy Nuclei (%): 70%
  Population Hoechst High Intensity Objects (%): 13%
  Population Membrane Permeable-Phenotype (%): 13%
  Population Mitochondria Different-Phenotype (%): 4%
  Population Mitotic Cells (%): 100%
  Population Normal (%): 87%
  Population Pyknosed Nuclei (%): 1%
  Population Tubulin-Different-Phenotype (%): 40%
  Total Cell Count: 100
[11]
  Population Apoptotic (%): 76%
  Population Fragmented Nuclei (%): 46%
  Population Healthy Nuclei (%): 45%
  Population Hoechst High Intensity Objects (%): 21%
  Population Membrane Permeable-Phenotype (%): 6%
  Population Mitochondria Different-Phenotype (%): 16%
  Population Mitotic Cells (%): 23%
  Population Normal (%): 78%
  Population Pyknosed Nuclei (%): 8%
  Population Tubulin-Different-Phenotype (%): 60%
  Total Cell Count: 207
[12]
  Population Apoptotic (%): 0%
  Population Fragmented Nuclei (%): 56%
  Population Healthy Nuclei (%): 43%
  Population Hoechst High Intensity Objects (%): 15%
  Population Membrane Permeable-Phenotype (%): 0%
  Population Mitochondria Different-Phenotype (%): 12%
  Population Mitotic Cells (%): 100%
  Population Normal (%): 84%
  Population Pyknosed Nuclei (%): 0%
  Population Tubulin-Different-Phenotype (%): 76%
  Total Cell Count: 138
